Reference: ChEMBL document CHEMBL2021795, “Novel epigallocatechin gallate (EGCG) analogs activate AMP-activated protein kinase pathway and target cancer stem cells” (2012)
Calls of active or inactive are those of the source. The calls are words filed in the database; no cut-off is given here.

Tests used:
MDA-MB-231 [1] = test: Induction of AMPKalpha phosphorylation at T172 residue in human MDA-MB-231 cells at 20 uM after 3 hrs by Western blotting analysis relative to control; type: cell-based
How it was run: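 MDA-MB-231 cells in DMEM/F12 (1:1) with 10% FBS at 37°C, 5% CO2. Compounds were given at 20 μM, metformin at 10 mM, for 3 h. Whole-cell lysates were run on SDS–PAGE, blotted to nitrocellulose and probed for phospho-AMPKα (T172), with ECL detection. Phospho-AMPKα was normalized to β-actin.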

MDA-MB-231 [2] = test: Antiproliferative activity against human MDA-MB-231 cells after 24 hrs by MTT assay; type: functional, cell-based
How it was run: (§1)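 MDA-MB-231 cells were grown in 96-well plates to 70–80% confluency. Compounds or metformin were added for 24 h at 37°C, then MTT read-out. Samples were run in triplicate in three independent experiments. Data are mean ± SD, expressed as percent of untreated control (100%).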

MDA-MB-231 [3] = test: Inhibition of mammosphere formation in human MDA-MB-231 cells at 10 uM after 7 days by inverted phase-contrast microscopy; type: functional; details: MDA-MB-231, 168 h
How it was run: (§2)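 Single MDA-MB-231 cells were seeded at 1,000 cells/well in ultra-low-attachment 6-well plates. Sphere medium was DMEM/F12 1:1 with B-27, N-2 and penicillin/streptomycin, topped up every 3–4 days. Cells were exposed to compounds or metformin for 7 days. Spheres were collected by centrifugation (300 g, 5 min) and counted under an inverted phase-contrast microscope. Mean of three experiments.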

MDA-MB-231 [4] = test: Inhibition of mammosphere formation in human MDA-MB-231 cells at 20 uM after 7 days by inverted phase-contrast microscopy; type: functional; details: MDA-MB-231, 168 h; how it was run: as §2
MDA-MB-231 [5] = test: Activation of AMPKalpha in human MDA-MB-231 cells assessed as increase in Raptor S792 phosphorylation after 3 hrs by Western blotting analysis relative to control; type: cell-based
How it was run: (§3)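 MDA-MB-231 cells grown in DMEM/F12 (1:1) with 10% FBS, penicillin/streptomycin at 37°C, 5% CO2. Exposed to compounds over a concentration series for 3 h. Whole-cell extracts were separated by SDS–PAGE and transferred to nitrocellulose. Blots were probed with the indicated antibodies (p-AMPKα, p-Raptor, p21, β-actin) and detected by ECL. p-AMPKα was normalized to β-actin.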

MDA-MB-231 [6] = test: Induction of AMPKalpha phosphorylation at T172 residue in human MDA-MB-231 cells after 3 hrs by Western blotting analysis relative to control; type: cell-based; how it was run: as §3
MDA-MB-231 [7] = test: Cytotoxicity against human MDA-MB-231 cells assessed as CD44+high/CD24-low cells after 48 hrs by FACS-flow cytometry (reference value: 45%); type: functional, cell-based
How it was run: (§4)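 MDA-MB-231 cells were cultured 5 days on low-adherent plates in sphere medium. Spheres were dissociated with accutase (37°C, 5 min), reseeded and treated with compounds for 48 h. Cells were detached with 0.02% EDTA/PBS and stained with anti-CD44-FITC and anti-CD24-PE or isotype controls for 30 min at 4°C in the dark. The CD44high/CD24low fraction was measured by flow cytometry. Mean of three experiments.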

[8] = Activation of AMPKalpha in human MDA-MB-231 cells assessed as suppression of mTOR pathway measuring decrease in p70-S6K T389 phosphorylation at 5 to 40 uM after 3 hrs by Western blotting analysis relative to control; type: cell-based
MDA-MB-231 [9] = test: Cytotoxicity against human MDA-MB-231 cells assessed as CD44+high/CD24-low cells at 20 uM after 48 hrs by FACS-flow cytometry (reference value: 45%); type: functional; how it was run: as §4
MDA-MB-231 [10] = test: Induction of AMPKalpha-mediated up-regulation of p21 in human MDA-MB-231 cells at 5 to 40 uM after 3 hrs by Western blotting analysis relative to control; type: cell-based; how it was run: as §3
MDA-MB-231 [11] = test: Cytotoxicity against human MDA-MB-231 cells assessed as CD44+high/CD24-low cells at 10 uM after 48 hrs by FACS-flow cytometry (reference value: 45%); type: functional; how it was run: as §4
MDA-MB-231 [12] = test: Antiproliferative activity against human MDA-MB-231 cells at 1 to 20 mM after 24 hrs by MTT assay; type: functional, cell-based; how it was run: as §1
MDA-MB-231 [13] = test: Inhibition of mammosphere formation in human MDA-MB-231 cells at 5 mM after 7 days by inverted phase-contrast microscopy; type: functional; details: MDA-MB-231, 168 h; how it was run: as §2
MDA-MB-231 [14] = test: Induction of AMPKalpha phosphorylation at T172 residue in human MDA-MB-231 cells at 10 mM after 3 hrs by Western blotting analysis relative to control; type: cell-based
How it was run: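 MDA-MB-231 human breast cancer cells grown in DMEM/F12 (1:1) with 10% FBS, penicillin and streptomycin at 37°C, 5% CO2. Treated for 3 h, then whole-cell extracts separated by SDS–PAGE, blotted to nitrocellulose and detected by ECL. Phospho-AMPKα (T172) band normalized to β-actin.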

MDA-MB-231 [15] = test: Inhibition of mammosphere formation in human MDA-MB-231 cells at 10 mM after 7 days by inverted phase-contrast microscopy; type: functional; details: MDA-MB-231, 168 h; how it was run: as §2

O=C(O[C@H]1Cc2ccccc2C[C@H]1OC(=O)c1cc(O)c(O)c(O)c1)c1cc(O)c(O)c(O)c1
fold change (FC) (MDA-MB-231 [1]): 5.1

O=C(O[C@@H]1Cc2c(O)cc(O)cc2O[C@@H]1c1cc(O)c(O)c(O)c1)c1cc(O)c(O)c(O)c1 [EPIGALOCATECHIN GALLATE]
Activity (MDA-MB-231 [2]): Active | inhibition at 10 µM (MDA-MB-231 [3]): 20.1% | fold change (FC) (MDA-MB-231 [1]): 3.9 | inhibition at 20 µM (MDA-MB-231 [4]): 51.3%

O=C(O[C@H]1Cc2ccccc2C[C@H]1OC(=O)c1cc(O)c(Br)c(O)c1)c1cc(O)c(Br)c(O)c1
Activity (MDA-MB-231 [5]): Dose-dependent effect | Activity (MDA-MB-231 [6]): Dose-dependent effect | Activity (MDA-MB-231 [2]): Dose-dependent effect | Activity (MDA-MB-231 [7]): Dose-dependent effect | inhibition at 10 µM (MDA-MB-231 [3]): 45.1% | fold change (FC) (MDA-MB-231 [1]): 13.5 | Activity [8]: Active | Activity (MDA-MB-231 [9]): 18% | Activity (MDA-MB-231 [10]): Active | inhibition at 20 µM (MDA-MB-231 [4]): 66.7% | Activity (MDA-MB-231 [11]): 30.5%

O=C(O[C@H]1Cc2ccccc2C[C@H]1OC(=O)c1cc(O)cc(O)c1)c1cc(O)cc(O)c1
fold change (FC) (MDA-MB-231 [1]): 5.1

Nc1ccc(C(=O)O[C@H]2Cc3ccccc3C[C@H]2OC(=O)c2ccc(N)cc2)cc1
Activity (MDA-MB-231 [5]): Dose-dependent effect | Activity (MDA-MB-231 [6]): Dose-dependent effect | Activity (MDA-MB-231 [2]): Dose-dependent effect | Activity (MDA-MB-231 [7]): Dose-dependent effect | inhibition at 10 µM (MDA-MB-231 [3]): 52.2% | fold change (FC) (MDA-MB-231 [1]): 13.7 | Activity [8]: Active | Activity (MDA-MB-231 [9]): 13.9% | Activity (MDA-MB-231 [10]): Active | inhibition at 20 µM (MDA-MB-231 [4]): 73.3% | Activity (MDA-MB-231 [11]): 25.6%

CN(C)C(=N)NC(=N)N [METFORMIN]
Activity (MDA-MB-231 [12]): Active | inhibition at 5000 µM (MDA-MB-231 [13]): 41.4% | fold change (FC) (MDA-MB-231 [14]): 6.3 | inhibition at 10000 µM (MDA-MB-231 [15]): 67.6%

CC(=O)Oc1cc(OC(C)=O)c2c(c1)O[C@H](c1cc(OC(C)=O)c(OC(C)=O)c(OC(C)=O)c1)[C@H](OC(=O)c1cc(OC(C)=O)c(OC(C)=O)c(OC(C)=O)c1)C2
fold change (FC) (MDA-MB-231 [1]): 3.9

CC(=O)Nc1ccc(C(=O)O[C@H]2Cc3ccccc3C[C@H]2OC(=O)c2ccc(NC(C)=O)cc2)cc1
fold change (FC) (MDA-MB-231 [1]): 6
